# The source made the active and inactive calls. No cut-off for these calls is given here.
# Legend:
# Plasmodium falciparum = experiment: Antiplasmodium activity against Plasmodium falciparum W2 by flow cytometry; format: functional, organism-based
# Outline: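 Activity against P. falciparum, reported as EC50, the mean of three or six separate determinations.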
# Plasmodium berghei [1] = experiment: Antimalarial activity against Plasmodium berghei infected in Swiss-Webster mouse assessed as mouse survival at 9.5 mg/kg qd for 4 days administered via oral gavage; format: functional, organism-based
# Outline: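 Female Swiss-Webster mice (n = 5 per arm) were inoculated with 10^6 P. berghei parasites. Oral gavage once daily for 4 days, starting on the day of inoculation; doses were equimolar across compounds. Parasitemia, morbidity and survival were followed daily for 28 days, with euthanasia as the protocol required.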
# [2] = Stability in human plasma after 120 mins by LC/MS analysis; format: ADME, cell-free; conditions: read-out: Stability
# Outline: (§1)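 Compounds were incubated at 37 °C in human plasma or whole blood for 240 min (120 min in some plasma cases). The value is the percent of parent remaining.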
# [3] = Ratio of drug level in human blood to plasma; format: ADME, cell-free; conditions: whole blood and plasma
# Plasmodium chabaudi [4] = experiment: Antimalarial activity against Plasmodium chabaudi infected in Balb/c mouse assessed as parastemia at 10 mg/kg, ip administered as single dose measured 7 day postinoculation (reference value: 34 +/- 2.3 %); format: functional
# [5] = Stability in human plasma after 240 mins by LC/MS analysis; format: ADME, cell-free; conditions: read-out: Stability; outline: as §1
# [6] = Stability in human blood after 240 mins by LC/MS analysis; format: ADME; conditions: whole blood, read-out: Stability; outline: as §1
# [7] = Tmax in Plasmodium chabaudi infected Balb/c mouse plasma at 10 mg/kg, ip by LC-MS/MS analysis; format: ADME, organism-based
# Outline: (§2)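 P. chabaudi-infected mice given a single 10 mg/kg i.p. dose. Blood and brain were sampled over 24 h and analysed for drug concentrations. Plasma concentration–time course used; brain levels reported at three time points.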
# [8] = Drug level in Plasmodium chabaudi infected Balb/c mouse brain at 10 mg/kg, ip at 24 hrs by LC-MS/MS analysis; format: ADME, organism-based; conditions: read-out: Drug uptake; outline: as §2
# Plasmodium chabaudi [9] = experiment: Antimalarial activity against Plasmodium chabaudi infected in Balb/c mouse assessed as parastemia at 10 mg/kg, ip measured 13 day postinoculation; format: functional
# Plasmodium berghei [10] = experiment: Antimalarial activity against Plasmodium berghei infected in Swiss-Webster mouse assessed as decrease in parasitemia at 10 mg/kg qd for 4 days administered via oral gavage; format: functional, organism-based
# Outline: (§3)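 Female Swiss-Webster mice (n = 5 per arm) inoculated with 10^6 P. berghei parasites. Compound or vehicle given by oral gavage once daily for 4 days, starting on the day of inoculation. Parasitemia, morbidity and mortality recorded daily over 28 days; mice euthanized as required by study protocol.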
# Plasmodium berghei [11] = experiment: Antimalarial activity against Plasmodium berghei infected in Swiss-Webster mouse assessed as mouse survival upto day 28 at 10 mg/kg qd for 4 days administered via oral gavage; format: functional, organism-based; outline: as §3
# Plasmodium chabaudi [12] = experiment: Antimalarial activity against Plasmodium chabaudi infected in Balb/c mouse assessed as parastemia at 10 mg/kg, ip administered as single dose measured 4 day postinoculation (reference value: 4.6 +/- 0.5 %); format: functional
# [13] = Tmax in Balb/c mouse at 50 mg/kg, ip by LC-MS/MS analysis; format: ADME, organism-based; conditions: in vivo
# Outline: (§4)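 Noncompartmental plasma PK after one i.p. dose of 50 mg/kg in uninfected mice and in P. chabaudi-infected mice. Parameters are terminal t1/2, tmax, Cmax, AUCinf, CL/F, Vz/F, MRTlast and MRTinf. F is the fraction of drug reaching systemic exposure after the i.p. dose.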
# [14] = Mean residence time (infinity) in Balb/c mouse at 50 mg/kg, ip by LC-MS/MS analysis; format: ADME, organism-based; conditions: in vivo; outline: as §4
# Plasmodium chabaudi [15] = experiment: Antimalarial activity against Plasmodium chabaudi infected in Balb/c mouse assessed as parastemia at 8 mg/kg, ip measured 4 day postinoculation (reference value: 4.6 +/- 0.5 %); format: functional
# Outline: (§5)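 Mice infected with P. chabaudi received one i.p. dose on day 4 postinoculation. Parasitemia (%) was measured on days 4, 7 and 13 postinoculation and reported as mean ± SEM. Animals in poor health were sacrificed on day 8 as the protocol required.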
# Brain = experiment: Prodrug activation in Plasmodium chabaudi infected Balb/c mouse brain assessed as mefloquine level at 50 mg/kg, ip at 24 hrs by LC-MS/MS analysis; format: organism-based; conditions: in vivo
# Outline: (§6)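 Infected mice (P. chabaudi) each got one i.p. dose of 50 mg/kg of the trioxolane conjugate. Blood and brain were collected over 24 h. Plasma and brain were analysed for intact conjugate and for released mefloquine.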
# Plasmodium chabaudi [16] = experiment: Antimalarial activity against Plasmodium chabaudi infected in Balb/c mouse assessed as parastemia at 16.5 mg/kg, ip measured 7 day postinoculation (reference value: 34 +/- 2.3 %); format: functional; outline: as §5
# [17] = Terminal half life in Plasmodium chabaudi infected Balb/c mouse at 50 mg/kg, ip by LC-MS/MS analysis; format: ADME, organism-based; conditions: in vivo, read-out: beta t1/2 (converted); outline: as §4
# [18] = Mean residence time (last) in Balb/c mouse at 50 mg/kg, ip by LC-MS/MS analysis; format: ADME, organism-based; conditions: in vivo; outline: as §4
# [19] = Mean residence time (last) in Plasmodium chabaudi infected Balb/c mouse at 50 mg/kg, ip by LC-MS/MS analysis; format: ADME, organism-based; conditions: in vivo; outline: as §4
# Plasmodium chabaudi [20] = experiment: Antimalarial activity against Plasmodium chabaudi infected in Balb/c mouse assessed as parastemia at 16.5 mg/kg, ip measured 4 day postinoculation (reference value: 4.6 +/- 0.5 %); format: functional; outline: as §5
# Plasma [21] = experiment: Prodrug activation in Plasmodium chabaudi infected Balb/c mouse plasma assessed as mefloquine level at 50 mg/kg, ip at 24 hrs by LC-MS/MS analysis; format: organism-based; conditions: in vivo; outline: as §6
# [22] = AUC (infinity) in Plasmodium chabaudi infected Balb/c mouse at 50 mg/kg, ip by LC-MS/MS analysis; format: ADME, organism-based; parameters: dose 50 mg/kg, route intraperitoneal, time infinity; conditions: in vivo; outline: as §4
# Plasmodium chabaudi [23] = experiment: Antimalarial activity against Plasmodium chabaudi infected in Balb/c mouse assessed as parastemia at 8 mg/kg, ip measured 7 day postinoculation (reference value: 34 +/- 2.3 %); format: functional; outline: as §5
# [24] = Terminal half life in Balb/c mouse at 50 mg/kg, ip by LC-MS/MS analysis; format: ADME, organism-based; conditions: in vivo, read-out: beta t1/2 (converted); outline: as §4
# Plasmodium chabaudi [25] = experiment: Antimalarial activity against Plasmodium chabaudi infected in Balb/c mouse assessed as parastemia at 50 mg/kg, ip measured 7 day postinoculation (reference value: 34 +/- 2.3 %); format: functional; outline: as §5
# [26] = AUC (infinity) in Balb/c mouse at 50 mg/kg, ip by LC-MS/MS analysis; format: ADME, organism-based; parameters: dose 50 mg/kg, time infinity, route intraperitoneal; conditions: in vivo; outline: as §4
# [27] = Apparent oral clearance in Plasmodium chabaudi infected Balb/c mouse at 50 mg/kg, ip by LC-MS/MS analysis; format: ADME, organism-based; conditions: in vivo; outline: as §4
# [28] = Cmax in Balb/c mouse at 50 mg/kg, ip by LC-MS/MS analysis; format: ADME, organism-based; parameters: dose 50 mg/kg, route intraperitoneal; conditions: in vivo; outline: as §4
# [29] = Cmax in Plasmodium chabaudi infected Balb/c mouse at 50 mg/kg, ip by LC-MS/MS analysis; format: ADME, organism-based; parameters: dose 50 mg/kg, route intraperitoneal; conditions: in vivo; outline: as §4
# [30] = Apparent volume of distribution during terminal phase in Plasmodium chabaudi infected Balb/c mouse at 50 mg/kg, ip by LC-MS/MS analysis; format: ADME, organism-based; conditions: in vivo, read-out: Vz/F; outline: as §4
# [31] = Apparent oral clearance in Balb/c mouse at 50 mg/kg, ip by LC-MS/MS analysis; format: ADME, organism-based; conditions: in vivo; outline: as §4
# [32] = Tmax in Plasmodium chabaudi infected Balb/c mouse at 50 mg/kg, ip by LC-MS/MS analysis; format: ADME, organism-based; conditions: in vivo; outline: as §4
# [33] = Apparent volume of distribution during terminal phase in Balb/c mouse at 50 mg/kg, ip by LC-MS/MS analysis; format: ADME, organism-based; conditions: in vivo, read-out: Vz/F; outline: as §4
# [34] = Tmax in Plasmodium chabaudi infected Balb/c mouse plasma at 50 mg/kg, ip by LC-MS/MS analysis; format: ADME, organism-based; outline: as §6
# Plasmodium chabaudi [35] = experiment: Antimalarial activity against Plasmodium chabaudi infected in Balb/c mouse assessed as parastemia at 16.5 mg/kg, ip measured 13 day postinoculation; format: functional; outline: as §5
# Plasma [36] = experiment: Prodrug activation in Plasmodium chabaudi infected Balb/c mouse plasma assessed as mefloquine level at 50 mg/kg, ip at 30 mins by LC-MS/MS analysis; format: organism-based; conditions: in vivo, 0.5 h; outline: as §6
# [37] = Mean residence time (infinity) in Plasmodium chabaudi infected Balb/c mouse at 50 mg/kg, ip by LC-MS/MS analysis; format: ADME, organism-based; conditions: in vivo; outline: as §4
# Plasmodium chabaudi [38] = experiment: Antimalarial activity against Plasmodium chabaudi infected in Balb/c mouse assessed as parastemia at 50 mg/kg, ip measured 13 day postinoculation; format: functional; outline: as §5
# Plasmodium chabaudi [39] = experiment: Antimalarial activity against Plasmodium chabaudi infected in Balb/c mouse assessed as parastemia at 50 mg/kg, ip measured 4 day postinoculation (reference value: 4.6 +/- 0.5 %); format: functional; outline: as §5
smiles,measurement,setting,value
CC(C)(N)CNC(=O)O[C@H]1CCC[C@@]2(C1)OOC1(O2)C2CC3CC(C2)CC1C3 (some centres undefined),EC50,Plasmodium falciparum,2.7 nM
same,Activity,Plasmodium berghei [1],Active
same,remaining at 2 h,[2],97%
CC(C)(N)CNC(=O)C[C@H]1CC[C@]2(CC1)OOC1(O2)C2CC3CC(C2)CC1C3 (some centres undefined),EC50,Plasmodium falciparum,2.5 nM
same,blood plasma ratio,[3],1.5
"O[C@@H](c1cc(C(F)(F)F)nc2c(C(F)(F)F)cccc12)[C@H]1CCCCN1 (racemic) [(S,R)-MEFLOQUINE]",Activity,Plasmodium chabaudi [4],0.02%
same,remaining at 4 h,[5],97%
same,remaining at 4 h,[6],95%
same,EC50,Plasmodium falciparum,2.5 nM
same,Tmax,[7],5 min
same,concentration at 24 h,[8],1400 ng/mL
same,Activity,Plasmodium chabaudi [9],0%
same,inhibition,Plasmodium berghei [10],Active
same,Activity,Plasmodium berghei [11],Active
same,blood plasma ratio,[3],1.6
same,Activity,Plasmodium chabaudi [12],4.8%
O=C(O[C@H]1CCC[C@@]2(C1)OOC1(O2)C2CC3CC(C2)CC1C3)N1CCCC[C@@H]1[C@@H](O)c1cc(C(F)(F)F)nc2c(C(F)(F)F)cccc12 (some centres undefined),Tmax,[13],1 h
same,MRT inf,[14],11 h
same,remaining at 4 h,[5],94%
same,remaining at 4 h,[6],85%
same,Activity,Plasmodium chabaudi [15],4.8%
same,Drug metabolism,Brain,250 ng/mL
same,Activity,Plasmodium chabaudi [16],0.7%
same,half-life,[17],8.6 h
same,EC50,Plasmodium falciparum,3 nM
same,MRT last,[18],6.93 h
same,MRT last,[19],6.43 h
same,Activity,Plasmodium chabaudi [20],4.5%
same,Drug metabolism,Plasma [21],metabolite_detected
same,AUC(0-inf),[22],13600 ng·h/mL
same,Activity,Plasmodium chabaudi [23],33%
same,half-life,[24],8.41 h
same,Activity,Plasmodium chabaudi [25],0%
same,AUC(0-inf),[26],34100 ng·h/mL
same,CL/F,[27],61.2 mL/min/kg
same,Cmax,[28],3620 ng/mL
same,Cmax,[29],1570 ng/mL
same,Vd/F,[30],45.5 L/kg
same,CL/F,[31],24.5 mL/min/kg
same,Tmax,[32],2 h
same,Vd/F,[33],17.8 L/kg
same,Tmax,[34],0.5 h
same,blood plasma ratio,[3],0.7
same,Activity,Plasmodium chabaudi [35],0.65%
same,Drug metabolism,Plasma [36],metabolite_notdetected
same,MRT inf,[37],10.6 h
same,Activity,Plasmodium chabaudi [38],0%
same,Activity,Plasmodium chabaudi [39],5.4%
C[C@@H]1CC[C@H]2[C@@H](C)C(=O)O[C@@H]3O[C@@]4(C)CC[C@@H]1[C@]32OO4 [ARTEMISININ],EC50,Plasmodium falciparum,9.3 nM

# — ChEMBL document CHEMBL3763118, “Trioxolane-Mediated Delivery of Mefloquine Limits Brain Exposure in a Mouse Model of Malaria” (ACS Med Chem Lett, 2015)
